Activity calls are given as the source filed them. No cut-off for these calls is given here.
Legend:
Human betaherpesvirus 5 [1] = experiment: Antiviral activity against Human cytomegalovirus Towne infected in human foreskin fibroblast cells by plaque reduction assay; format: functional, organism-based; details: Human betaherpesvirus 5, Towne
Method in brief: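 HCMV Towne in human foreskin fibroblasts, plaque reduction assay; EC50 from plaque counts; cytotoxicity scored visually in uninfected HFF used for the plaque assays.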

Human betaherpesvirus 5 [2] = experiment: Antiviral activity against Human cytomegalovirus AD169 infected in human foreskin fibroblast cells assessed as inhibition of virus-induced cytopathic effect; format: functional, organism-based; details: Human betaherpesvirus 5, AD169, Fibroblast
Method in brief: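 HCMV strain AD169 grown in human foreskin fibroblasts; cytopathic effect (CPE) inhibition assay gives EC50; cytotoxicity taken by neutral red uptake.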

Human gammaherpesvirus 4 = experiment: Antiviral activity against Epstein-Barr virus infected in human Akata cells by DNA hybridization assay; format: functional, organism-based; details: human gammaherpesvirus 4, Akata
Method in brief: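 EBV DNA hybridization assay run in Akata cells; EC50 by DNA hybridization.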

[3] = Cytotoxicity against human Akata cells; format: cell-based
Hepatitis B virus = experiment: Antiviral activity against Hepatitis B virus; format: functional, organism-based
Hepatitis C virus = experiment: Antiviral activity against Hepatitis C virus; format: functional, organism-based; details: Hepacivirus hominis
[4] = biological target: T1, Adenosine deaminase (Bos taurus) (UniProt P56658); experiment: Activity of calf intestine adenosine deaminase assessed as deamination after 24 hrs; parameters: concentration or dose not given beside the values
T1 sequence (whole entry): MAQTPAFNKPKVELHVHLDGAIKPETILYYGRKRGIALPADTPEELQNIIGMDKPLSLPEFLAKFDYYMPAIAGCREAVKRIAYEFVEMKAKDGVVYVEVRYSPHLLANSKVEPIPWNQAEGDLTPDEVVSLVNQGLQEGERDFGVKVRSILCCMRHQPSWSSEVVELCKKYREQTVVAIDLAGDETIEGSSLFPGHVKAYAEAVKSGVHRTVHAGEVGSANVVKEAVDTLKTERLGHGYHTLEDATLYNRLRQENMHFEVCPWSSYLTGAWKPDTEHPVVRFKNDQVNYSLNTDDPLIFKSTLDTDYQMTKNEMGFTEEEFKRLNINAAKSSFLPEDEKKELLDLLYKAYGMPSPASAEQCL
Method in brief: (§1)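 Substrate (2 µmol) stirred with calf intestine ADA (1.7 units) in 0.05 M Na2HPO4, pH 7.5, 0.6 mL total. Aliquots withdrawn, diluted with buffer, and UV spectra recorded. Deamination followed as the fall in absorbance at 260 nm, expressed as percent deaminated at 24 h and 48 h.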

[5] = biological target: T1, Adenosine deaminase (Bos taurus); experiment: Activity of calf intestine adenosine deaminase assessed as deamination after 48 hrs; parameters: concentration or dose not given beside the values; method in brief: as §1
HFF [6] = experiment: (§2) Cytotoxicity against HFF cells by neutral red uptake assay; format: cell-based; details: human, hff
Method in brief: (§3)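 Uninfected HFF cells, run alongside the HCMV cytopathic effect inhibition assay. Cytotoxicity read by neutral red uptake.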

HFF [7] = experiment: (§4) Cytotoxicity against HFF cells by plaque reduction assay; format: cell-based; details: human, hff
Method in brief: (§5)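 Cytotoxicity scored visually in uninfected HFF cells run alongside the HCMV plaque reduction assays.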

Murid betaherpesvirus 1 = experiment: Antiviral activity against Murine cytomegalovirus infected in mouse embryonic fibroblast cells by plaque reduction assay; format: functional, organism-based; details: Murid betaherpesvirus 1, Fibroblast
Method in brief: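 MCMV plaque reduction assay in mouse embryonic fibroblast (MEF) cells; EC50 from plaque counts.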

Human betaherpesvirus 5 [8] = experiment: Antiviral activity against cyclopropavir-resistant Human cytomegalovirus isolate 2696r with phosphotransferase UL97 mutation by plaque reduction assay; format: functional, organism-based; details: Human betaherpesvirus 5, isolate 2696r
Method in brief: (§6)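 Plaque reduction in HFF cells with UL97-mutant HCMV raised from Towne: E8 (two point mutations in UL97, selected by growth in synadenol) and 2696r (truncated UL97, selected in cyclopropavir). Four drug concentrations tested in duplicate; EC50 from plaque counts.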

Human betaherpesvirus 5 [9] = experiment: Antiviral activity against Human cytomegalovirus E8 with phosphotransferase UL97 two point mutation by plaque reduction assay; format: functional, organism-based; details: Human betaherpesvirus 5, E8; method in brief: as §6
MEF = experiment: Cytotoxicity against MEF cells; format: cell-based; details: mouse
Human alphaherpesvirus 1 [10] = experiment: Antiviral activity against HSV1 infected in african green monkey BSC1 cells by ELISA; format: functional, organism-based; details: Human alphaherpesvirus 1, BSC-1
[11] = Cytotoxicity against african green monkey BSC1 cells; format: cell-based; details: chlorocebus aethiops, bsc-1
Human alphaherpesvirus 1 [12] = experiment: Antiviral activity against HSV1 infected in human foreskin fibroblast cells; format: functional, organism-based
Human alphaherpesvirus 2 = experiment: Antiviral activity against HSV2 infected in human foreskin fibroblast cells; format: functional, organism-based
Human alphaherpesvirus 3 = experiment: Antiviral activity against Varicella zoster virus infected in human foreskin fibroblast cells; format: functional, organism-based; details: Human alphaherpesvirus 3, Fibroblast
[13] = as §4; format: cell-based; details: human, HFF cells; method in brief: as §5
[14] = as §2; format: cell-based; details: human, HFF cells; method in brief: as §3

| Structure (SMILES) | EC50 (Human betaherpesvirus 5 [1]) [µM] | EC50 (Human betaherpesvirus 5 [2]) [µM] | EC50 (Human gammaherpesvirus 4) [µM] | CC50 ([3]; akata) [µM] | Activity (Hepatitis B virus) | Activity (Hepatitis C virus) | Activity [4] [%] | Activity [5] [%] | CC50 (HFF [6]) [µM] | other results |
| --- | --- | --- | --- | --- | --- | --- | --- | --- | --- | --- |
| Nc1ncnc2c1ncn2/C=C1/C[C@H]1[C@@H](O)CO | > 100 | > 60 | 52.6 | 61.5 | inactive | inactive | 0 | 0 |  |  |
| Nc1nc2c(ncn2/C=C2\C[C@@H]2[C@H](O)CO)c(=O)[nH]1 | > 100 | > 60 | > 20 | 67 | inactive | inactive |  |  | > 300 |  |
| Nc1ncnc2c1ncn2/C=C1/C[C@@H]1[C@H](O)CO | > 100 | 300 | > 20 | 50.5 | inactive | inactive | 45 | 80 |  |  |
| Nc1nc2c(ncn2/C=C2/C[C@H]2[C@H](O)CO)c(=O)[nH]1 | > 100 | > 300 | > 20 | 62.6 | inactive | inactive |  |  |  |  |
| Nc1nc2c(ncn2/C=C2/C[C@@H]2[C@H](O)CO)c(=O)[nH]1 | > 100 | > 300 | 43 | 54 | inactive | inactive |  |  |  |  |
| Nc1nc2c(ncn2/C=C2\C[C@H]2[C@H](O)CO)c(=O)[nH]1 | > 100 | > 300 | 58.7 | 86.6 | inactive | inactive |  |  |  | CC50 (HFF [7]): > 300 µM |
| Nc1ncnc2c1ncn2/C=C1\C[C@@H]1[C@H](O)CO | > 100 | > 60 | > 20 | 57 | inactive | inactive | 85 | 100 |  | CC50 (HFF [7]): > 100 µM |
| Nc1nc2c(ncn2/C=C2\C[C@@H]2[C@@H](O)CO)c(=O)[nH]1 | > 100 | > 300 | 18 | 61 | inactive | inactive |  |  |  |  |
| Nc1nc2c(ncn2/C=C2/C[C@@H]2[C@@H](O)CO)c(=O)[nH]1 | > 100 | > 300 | > 20 | 56 | inactive | inactive |  |  |  |  |
| Nc1nc2c(ncn2COC(CO)CO)c(=O)[nH]1 [GANCICLOVIR] | 1.2 | 0.04 |  |  | inactive | inactive |  |  |  | EC50 (Murid betaherpesvirus 1): 5.5 µM; EC50 (Human betaherpesvirus 5 [8]): 42 µM; EC50 (Human betaherpesvirus 5 [9]): 22 µM |
| Nc1nc2c(ncn2/C=C2\C[C@H]2[C@@H](O)CO)c(=O)[nH]1 | > 100 | > 60 | 40 | 75 | inactive | inactive |  |  | 298 |  |
| Nc1ncnc2c1ncn2/C=C1/C[C@H]1[C@H](O)CO | > 100 | > 60 | 60 | 93.5 | inactive | inactive | 0 | 0 | 206 |  |
| Nc1nc2c(ncn2/C=C2/C[C@H]2[C@@H](O)CO)c(=O)[nH]1 | 6.8 | 7.5 | 8 | 78 | inactive | inactive |  |  | 299 | CC50 (HFF [7]): > 100 µM; EC50 (Murid betaherpesvirus 1): 11.3 µM; Activity (MEF): Not Active; EC50 (Human alphaherpesvirus 1 [10]): 50 µM; CC50 [11]: > 100 µM; Activity (Human alphaherpesvirus 1 [12]): inactive; Activity (Human alphaherpesvirus 2): inactive; EC50 (Human alphaherpesvirus 3): 47 µM; EC50 (Human betaherpesvirus 5 [8]): > 100 µM; EC50 (Human betaherpesvirus 5 [9]): 72 µM |
| Nc1nc(O)c2ncn(COC(CO)CO)c2n1 [GANCICLOVIR] |  |  |  |  |  |  |  |  |  | CC50 [13]: > 100 µM; CC50 [14]: > 100 µM |
| Nc1ncnc2c1ncn2/C=C1\C[C@H]1[C@@H](O)CO | > 100 | > 60 | 17 | 73 | inactive | inactive | 100 | 100 | 264 |  |
| Nc1ncnc2c1ncn2/C=C1\C[C@@H]1[C@@H](O)CO | > 100 | > 300 | 50.4 | 50.6 | inactive | inactive | 100 | 100 |  |  |
| Nc1nc2c(ncn2/C=C2/CC2(CO)CO)c(=O)[nH]1 [FILOCICLOVIR] | 0.46 | 0.49 | 0.22 |  | inactive | inactive |  |  |  | CC50 [13]: > 100 µM; CC50 [14]: > 100 µM; EC50 (Human betaherpesvirus 5 [8]): 28 µM; EC50 (Human betaherpesvirus 5 [9]): 8 µM |
| Nc1nc2c(ncn2COCCO)c(=O)[nH]1 [ACYCLOVIR] |  |  | 3.3 |  | inactive | inactive |  |  |  | CC50 ([3]; Akata cells): > 100 µM |
| Nc1ncnc2c1ncn2/C=C1/C[C@@H]1[C@@H](O)CO | > 100 | > 60 | 43 | 55 | inactive | inactive | 65 | 80 | > 300 |  |
| Nc1ncnc2c1ncn2/C=C1\C[C@H]1[C@H](O)CO | > 100 | > 60 | 9.8 | 72.7 | inactive | inactive | 65 | 85 | 194 |  |

Reference: ChEMBL document CHEMBL1138503, “(Z)- and (E)-2-(1,2-dihydroxyethyl)methylenecyclopropane analogues of 2'-deoxyadenosine and 2'-deoxyguanosine. Synthesis of all stereoisomers, absolute configuration, and antiviral activity” (J Med Chem, 2009)
